Data as given in ChEMBL document CHEMBL4321819, “Simple Structural Modifications Converting a Bona fide MDM2 PROTAC Degrader into a Molecular Glue Molecule: A Cautionary Tale in the Design of PROTAC Degraders” (J Med Chem, 2019).
The source made the active and inactive calls. No cut-off for these calls is given here.

Legend:
MDA-MB-468 [1] = experiment: Antiproliferative activity against human MDA-MB-468 cells harboring mutant p53 assessed as cell growth inhibition after 4 days by WST-8 assay; assay type: functional, cell-based
Outline: (§1)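 Leukemia cells seeded at 10000–20000 cells/well, breast cancer lines at 5000–10000 cells/well. Serially diluted compound added, then 4 days at 37 °C, 5% CO2. Growth read with WST-8 reagent after at least 1 h, absorbance at 450 nm. RS4;11, MOLM-13 and breast lines were grown in RPMI 1640; MV-4-11 and HL-60 in IMDM; all with 10% FBS. Mean ± SE, at least three independent experiments.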

[2] = biological target: Cellular tumor antigen p53 (Homo sapiens) (UniProt P04637); experiment: Activation of p53 in human RS4:11 cells assessed as increase in PUMA mRNA expression at 10 nM after 1 to 2 hrs by qRT-PCR analysis; assay type: cell-based
Outline: (§2)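 RS4;11 cells (RPMI 1640, 10% FBS, 37 °C, 5% CO2) treated with 3 nM or 10 nM compound; total RNA extracted and mRNA of p53 targets MDM2, CDKN1A, PUMA and BAX quantified by qRT-PCR. Mean ± standard error from at least three independent experiments.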

[3] = biological target: T1, Protein cereblon/Eukaryotic peptide chain release factor GTP-binding subunit ERF3A/DNA damage-binding protein 1/Cullin-4A (Homo sapiens) (UniProt Q96SW2+Q16531+Q13619+P15170); experiment: Protac activity at GSPT1/CUL4/DDB1/CRBN in human RS4:11 cells expressing wild type p53 assessed as decrease in GSPT1 protein level at 10 nM by Western blot analysis; assay type: cell-based
Outline: (§3)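 RS4;11 (wild-type p53) or RS4;11/IRMI-2 (MDM2 inhibitor-resistant derivative, mutant p53) cells kept in RPMI 1640 with 10% FBS at 37 °C, 5% CO₂. 2×10^6 cells/well treated at the indicated concentrations and times, then lysed in ice-cold lysis buffer with protease inhibitor. GSPT1 detected by Western blot with a specific antibody.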

MDA-MB-468 [4] = experiment: Antiproliferative activity against human MDA-MB-468 cells transfected with CRBN siRNA LQ-021086-10-0002 assessed as cell growth inhibition after 4 days by WST-8 assay; assay type: functional, cell-based; conditions: MDA-MB-468, 96 h
Outline: (§4)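 MDA-MB-231 or MDA-MB-468 cells transfected for 2 days using Lipofectamine RNAiMAX with MDM2 siRNA, one of two CRBN siRNAs, or non-targeting control siRNA. Compound then added and growth read by WST-8 at 450 nm.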

[5] = biological target: Cellular tumor antigen p53 (Homo sapiens) (UniProt P04637); experiment: Activation of p53 in human RS4:11 cells assessed as increase in MDM2 mRNA expression at 10 nM after 1 to 2 hrs by qRT-PCR analysis; assay type: cell-based; outline: as §2
[6] = biological target: Cellular tumor antigen p53 (Homo sapiens) (UniProt P04637); experiment: Activation of p53 in human RS4:11 cells assessed as increase in CDKN1A mRNA expression at 10 nM after 1 to 2 hrs by qRT-PCR analysis; assay type: cell-based; outline: as §2
Homo sapiens = species: Homo sapiens; experiment: Antiproliferative activity against human RS4:11/IRMI-2 cells harboring p53 hotspot mutation Y236H/R249G assessed as cell growth inhibition after 4 days by WST-8 assay; assay type: functional, cell-based; outline: as §1
HL-60 = experiment: Antiproliferative activity against human HL60 cells with lack of p53 assessed as cell growth inhibition after 4 days by WST-8 assay; assay type: functional, cell-based; outline: as §1
[7] = biological target: T1, Protein cereblon/Eukaryotic peptide chain release factor GTP-binding subunit ERF3A/DNA damage-binding protein 1/Cullin-4A (Homo sapiens); experiment: Protac activity at GSPT1/CUL4/DDB1/CRBN in human RS4:11 cells expressing wild type p53 assessed as decrease in GSPT1 protein level measured upto 24 hrs by Western blot analysis; assay type: cell-based; outline: as §3
RS4-11 = experiment: Antiproliferative activity against human RS4:11 cells expressing wild type p53 assessed as MDM2-independent cell growth inhibition after 4 days by WST-8 assay; assay type: functional, cell-based; conditions: RS4-11, 96 h; outline: as §1
MDA-MB-231 [8] = experiment: Antiproliferative activity against human MDA-MB-231 cells assessed as cell growth inhibition after 4 days in presence of control siRNA for 3 days followed by compound treatment by WST-8 assay; assay type: functional, cell-based
[9] = biological target: T2, E3 ubiquitin-protein ligase Mdm2 (Homo sapiens, UniProt Q00987); experiment: Induction of MDM2 degradation in human RS4:11 cells assessed as upregulation of p53 at 1 to 30 nM after 2 hrs by Western blot analysis; assay type: cell-based
Outline: (§5)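 Western blots of MDM2 and p53 protein were run on RS4;11 cells (wild-type p53) in RPMI 1640 with 10% FBS. 2×10^6 cells/well were treated at the indicated concentrations for 1 h or 2 h. Lysis was in ice-cold buffer with protease inhibitor, followed by probing with specific antibodies.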

[10] = Antiproliferative activity against human RS4:11/IRMI-2 cells harboring p53 hotspot mutation Y236H/R249G assessed as MDM2-independent cell growth inhibition after 4 days by WST-8 assay; assay type: functional, cell-based; conditions: RS4-11, 96 h; outline: as §1
[11] = biological target: T2, E3 ubiquitin-protein ligase Mdm2; experiment: Induction of MDM2 degradation in human RS4:11/IRMI-2 cells harboring p53 hotspot mutation Y236H/R249G assessed as downregulation of MDM2 at 1 to 30 nM after 2 hrs by Western blot analysis; assay type: cell-based
Outline: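 RS4;11/IRMI-2 cells are an MDM2 inhibitor-resistant line derived from RS4;11, with p53 mutations confirmed by sequencing. 2×10^6 cells/well were treated 2 h at the indicated concentrations. MDM2 protein was probed by Western blot after lysis in ice-cold buffer with protease inhibitor.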

MDA-MB-231 [12] = experiment: Antiproliferative activity against human MDA-MB-231 cells transfected with CRBN siRNA LQ-021086-11-0002 assessed as cell growth inhibition after 4 days by WST-8 assay; assay type: functional, cell-based; conditions: MDA-MB-231, 96 h; outline: as §4
MDA-MB-468 [13] = experiment: Antiproliferative activity against human MDA-MB-468 cells transfected with CRBN siRNA LQ-021086-11-0002 assessed as cell growth inhibition after 4 days by WST-8 assay; assay type: functional, cell-based; conditions: MDA-MB-468, 96 h; outline: as §4
[14] = biological target: T2, E3 ubiquitin-protein ligase Mdm2; experiment: Induction of MDM2 degradation in human RS4:11 cells assessed as downregulation of MDM2 at 1 to 30 nM after 1 hr by Western blot analysis; assay type: cell-based; outline: as §5
MDA-MB-468 [15] = experiment: Antiproliferative activity against human MDA-MB-468 cells assessed as cell growth inhibition after 4 days in presence of control siRNA for 3 days followed by compound treatment by WST-8 assay; assay type: functional, cell-based
[16] = biological target: Cellular tumor antigen p53 (Homo sapiens) (UniProt P04637); experiment: Activation of p53 in human RS4:11 cells assessed as increase in BAX mRNA expression at 10 nM after 1 to 2 hrs by qRT-PCR analysis; assay type: cell-based; outline: as §2
MDA-MB-231 [17] = experiment: Antiproliferative activity against human MDA-MB-231 cells harboring mutant p53 assessed as cell growth inhibition after 4 days by WST-8 assay; assay type: functional, cell-based; outline: as §1
[18] = biological target: T2, E3 ubiquitin-protein ligase Mdm2; experiment: Induction of MDM2 degradation in human RS4:11 cells assessed as upregulation of p53 at 1 to 30 nM after 1 hr by Western blot analysis; assay type: cell-based; outline: as §5
[19] = biological target: T2, E3 ubiquitin-protein ligase Mdm2; experiment: Induction of MDM2 degradation in human RS4:11 cells assessed as downregulation of MDM2 at 1 to 30 nM after 2 hrs by Western blot analysis; assay type: cell-based; outline: as §5
MDA-MB-231 [20] = experiment: Antiproliferative activity against human MDA-MB-231 cells transfected with CRBN siRNA LQ-021086-10-0002 assessed as cell growth inhibition after 4 days by WST-8 assay; assay type: functional, cell-based; conditions: MDA-MB-231, 72 h, in the assay text read “after 3 days” for “after 4 days”; outline: as §4

Sequence of Cellular tumor antigen p53 (Homo sapiens) (P04637 whole entry, looked up): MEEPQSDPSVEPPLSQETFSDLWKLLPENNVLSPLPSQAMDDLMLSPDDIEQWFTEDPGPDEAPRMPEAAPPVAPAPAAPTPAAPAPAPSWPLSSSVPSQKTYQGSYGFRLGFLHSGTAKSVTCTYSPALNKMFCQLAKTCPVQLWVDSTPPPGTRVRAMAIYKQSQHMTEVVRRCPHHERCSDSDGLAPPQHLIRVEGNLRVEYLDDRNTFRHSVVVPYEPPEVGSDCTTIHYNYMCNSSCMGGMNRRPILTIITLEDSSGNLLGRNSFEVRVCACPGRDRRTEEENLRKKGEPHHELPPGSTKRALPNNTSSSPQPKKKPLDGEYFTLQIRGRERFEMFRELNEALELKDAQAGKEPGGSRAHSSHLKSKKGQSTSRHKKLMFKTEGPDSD
T2 sequence (Q00987 whole entry, looked up): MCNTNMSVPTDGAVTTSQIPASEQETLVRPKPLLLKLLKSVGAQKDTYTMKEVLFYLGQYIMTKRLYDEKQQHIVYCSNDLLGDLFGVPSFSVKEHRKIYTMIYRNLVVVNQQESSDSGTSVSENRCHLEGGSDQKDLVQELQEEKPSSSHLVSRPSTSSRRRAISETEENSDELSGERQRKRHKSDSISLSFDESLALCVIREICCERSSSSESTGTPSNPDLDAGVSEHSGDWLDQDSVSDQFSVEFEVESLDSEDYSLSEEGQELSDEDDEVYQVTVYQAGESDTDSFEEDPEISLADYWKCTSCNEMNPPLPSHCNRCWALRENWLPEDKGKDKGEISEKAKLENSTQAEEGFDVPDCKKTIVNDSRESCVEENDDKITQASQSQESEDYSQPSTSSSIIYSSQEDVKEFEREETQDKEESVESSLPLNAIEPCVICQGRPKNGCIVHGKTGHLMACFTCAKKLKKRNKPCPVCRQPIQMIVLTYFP
T1 sequence (P15170 whole entry, looked up): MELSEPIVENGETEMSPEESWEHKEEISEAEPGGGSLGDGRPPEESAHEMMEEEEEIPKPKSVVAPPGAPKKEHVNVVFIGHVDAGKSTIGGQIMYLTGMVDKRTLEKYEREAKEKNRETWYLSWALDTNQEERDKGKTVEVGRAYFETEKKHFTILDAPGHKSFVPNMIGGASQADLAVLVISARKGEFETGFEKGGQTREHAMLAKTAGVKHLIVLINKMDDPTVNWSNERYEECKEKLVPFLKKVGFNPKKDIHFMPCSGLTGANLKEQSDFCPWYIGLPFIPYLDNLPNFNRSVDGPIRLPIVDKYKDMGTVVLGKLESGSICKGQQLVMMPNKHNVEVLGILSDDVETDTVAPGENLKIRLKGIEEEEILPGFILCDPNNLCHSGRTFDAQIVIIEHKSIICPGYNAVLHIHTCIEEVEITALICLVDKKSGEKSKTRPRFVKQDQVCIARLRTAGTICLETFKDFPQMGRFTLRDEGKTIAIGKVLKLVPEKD
T1 sequence (Q13619 whole entry, looked up): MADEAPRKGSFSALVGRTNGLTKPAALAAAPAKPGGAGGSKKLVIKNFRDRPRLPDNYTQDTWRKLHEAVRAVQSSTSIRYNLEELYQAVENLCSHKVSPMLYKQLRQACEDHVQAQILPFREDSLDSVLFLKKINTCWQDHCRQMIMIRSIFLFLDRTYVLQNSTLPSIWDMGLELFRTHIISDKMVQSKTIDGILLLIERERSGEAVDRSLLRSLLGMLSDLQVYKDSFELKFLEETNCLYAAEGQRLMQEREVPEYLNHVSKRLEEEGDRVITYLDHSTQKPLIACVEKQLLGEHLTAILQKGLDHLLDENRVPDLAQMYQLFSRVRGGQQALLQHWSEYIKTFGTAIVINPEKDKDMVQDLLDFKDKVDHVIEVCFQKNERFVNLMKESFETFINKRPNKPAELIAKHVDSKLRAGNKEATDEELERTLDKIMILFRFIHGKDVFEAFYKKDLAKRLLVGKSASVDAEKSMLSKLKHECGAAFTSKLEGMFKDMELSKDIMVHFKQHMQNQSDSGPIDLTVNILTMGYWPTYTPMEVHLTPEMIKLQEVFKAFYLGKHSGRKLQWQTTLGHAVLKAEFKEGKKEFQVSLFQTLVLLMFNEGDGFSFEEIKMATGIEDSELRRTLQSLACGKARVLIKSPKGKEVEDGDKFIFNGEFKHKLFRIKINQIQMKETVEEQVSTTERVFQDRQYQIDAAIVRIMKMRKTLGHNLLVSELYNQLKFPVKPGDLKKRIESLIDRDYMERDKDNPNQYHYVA
T1 sequence (Q16531 whole entry, looked up): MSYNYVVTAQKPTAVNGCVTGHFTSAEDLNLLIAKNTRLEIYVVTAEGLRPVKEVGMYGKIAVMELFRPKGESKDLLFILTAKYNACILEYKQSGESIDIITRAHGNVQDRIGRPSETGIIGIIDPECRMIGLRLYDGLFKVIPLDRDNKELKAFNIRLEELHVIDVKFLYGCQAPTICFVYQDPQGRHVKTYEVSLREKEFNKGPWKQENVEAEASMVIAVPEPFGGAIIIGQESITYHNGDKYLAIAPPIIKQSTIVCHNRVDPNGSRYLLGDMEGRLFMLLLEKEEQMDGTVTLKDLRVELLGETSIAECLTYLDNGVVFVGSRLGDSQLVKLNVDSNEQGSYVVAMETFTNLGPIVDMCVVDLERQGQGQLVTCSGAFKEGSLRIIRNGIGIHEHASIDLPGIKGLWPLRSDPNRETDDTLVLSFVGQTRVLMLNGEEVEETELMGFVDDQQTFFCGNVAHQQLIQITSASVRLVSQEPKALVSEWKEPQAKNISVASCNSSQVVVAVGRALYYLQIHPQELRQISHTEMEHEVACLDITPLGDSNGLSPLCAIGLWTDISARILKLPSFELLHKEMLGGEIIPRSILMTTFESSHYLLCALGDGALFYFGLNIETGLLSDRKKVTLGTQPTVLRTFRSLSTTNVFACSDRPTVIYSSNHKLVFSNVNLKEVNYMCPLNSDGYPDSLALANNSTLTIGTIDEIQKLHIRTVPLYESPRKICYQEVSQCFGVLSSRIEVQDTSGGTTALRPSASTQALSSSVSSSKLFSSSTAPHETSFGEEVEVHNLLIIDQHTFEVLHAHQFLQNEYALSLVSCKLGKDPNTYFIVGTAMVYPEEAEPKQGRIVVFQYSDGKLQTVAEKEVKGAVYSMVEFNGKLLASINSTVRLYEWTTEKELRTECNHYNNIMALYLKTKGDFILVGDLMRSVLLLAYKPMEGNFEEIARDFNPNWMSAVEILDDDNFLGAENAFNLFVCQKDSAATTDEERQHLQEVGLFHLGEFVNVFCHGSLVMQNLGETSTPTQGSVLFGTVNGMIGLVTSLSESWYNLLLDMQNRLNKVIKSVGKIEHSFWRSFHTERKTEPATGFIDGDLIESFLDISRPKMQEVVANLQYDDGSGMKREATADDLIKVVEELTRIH
T1 sequence (Q96SW2 whole entry, looked up): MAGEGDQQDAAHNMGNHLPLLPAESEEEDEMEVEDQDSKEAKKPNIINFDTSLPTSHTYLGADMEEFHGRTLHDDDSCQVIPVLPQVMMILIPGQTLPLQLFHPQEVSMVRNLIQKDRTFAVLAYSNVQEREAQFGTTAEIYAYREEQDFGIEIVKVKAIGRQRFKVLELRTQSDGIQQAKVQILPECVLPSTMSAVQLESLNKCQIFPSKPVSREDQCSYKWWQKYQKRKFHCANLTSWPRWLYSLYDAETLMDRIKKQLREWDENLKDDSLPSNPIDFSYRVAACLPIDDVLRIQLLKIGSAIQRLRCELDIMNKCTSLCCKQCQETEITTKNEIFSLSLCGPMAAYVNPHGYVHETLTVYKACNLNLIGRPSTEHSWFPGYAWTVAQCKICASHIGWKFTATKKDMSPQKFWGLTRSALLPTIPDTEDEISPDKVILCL

O=C1CCC(N2Cc3c(CCCCCNC(=O)c4ccc(NC(=O)[C@@H]5NC6(CCCCC6)[C@@]6(C(=O)Nc7cc(Cl)ccc76)[C@H]5c5cccc(Cl)c5F)cc4)cccc3C2=O)C(=O)N1 (stereo partly drawn)
growth inhibition (GI) (MDA-MB-468 [1]): inactive
Activity [2]: Active
Activity [3]: inactive
IC50 (MDA-MB-468 [4]): > 3000 nM
Activity [5]: Active
Activity [6]: Active
growth inhibition (GI) (Homo sapiens): inactive
growth inhibition (GI) (HL-60): inactive
Activity [7]: inactive
IC50 (RS4-11): 7.9 nM
IC50 (MDA-MB-231 [8]): > 3000 nM
Activity [9]: Active
IC50 [10]: > 10000 nM
Activity [11]: Active
IC50 (MDA-MB-231 [12]): > 3000 nM
IC50 (MDA-MB-468 [13]): > 3000 nM
Activity [14]: Active
IC50 (MDA-MB-468 [15]): > 3000 nM
Activity [16]: Active
growth inhibition (GI) (MDA-MB-231 [17]): inactive
Activity [18]: Active
Activity [19]: Active
IC50 (MDA-MB-231 [20]): > 3000 nM
